Assay results from different studies.
In brackets after ≈: the same amount, converted by molar mass.

COc1ccc(N2CCN(C(=O)/C=C/c3ccc4c(c3)C=CC(C)(C)O4)CC2)cc1  viability (rat Primary cortical neuron; cell growth or viability, MTT; 1 µM, 12 h): 75%
CC(C)[C@H](NC(=O)[C@H](CCCNC(=N)N)NC(=O)N[C@@H](Cc1ccccc1)C(=O)O)C(=O)N[C@H](C=O)CCCNC(=N)N  IC50 (Human coronavirus 229E; viral replication; Huh7.5): 1.57 µM
O=C(Cc1ccc2ccccc2c1)N[C@@H](Cc1ccccc1)C(=O)N[C@@H](Cc1ccccc1)C(=O)N[C@H](Cc1ccc(OP(=O)(O)O)cc1)C(=O)O  IC50 (HeLa; cell growth or viability, MTT; 48 h): 428 µM
C=CCCCCCCCCC(=O)C(F)(F)P(=O)(O)O  MIC (Enterococcus faecalis; microbial growth; ATCC33186): > 200 µg/mL
Cc1cccc(CSc2nccc(OCCOc3cc(=O)oc4ccccc34)n2)c1  inhibition (Human coronavirus 229E; cytopathic effect; A549; 12.5 µM): 38.1%
COc1ccc(NC(=O)/C=C/c2ccc3c(c2)C=CC(C)(C)O3)cc1  viability (rat Primary cortical neuron; cell growth or viability, MTT; 1 µM, 12 h): 87%
CCOC(=O)C1=C[C@@H](OC(CC)CC)[C@H](NC(C)=O)[C@@H](N)C1  IC50 (Human coronavirus 229E; viral replication; A549): 7.65 µM
Nc1ncnc2c([C@@H]3N[C@H](CO)[C@@H](O)[C@H]3O)c[nH]c12  inhibition (Japanese encephalitis virus; viral replication, inhibitor; Vero 76; 9.5 µM): 9.8%
CCCCCC/C=C\CCCCCCCCCC(=O)CP(=O)(O)O  MIC (Enterococcus faecalis; microbial growth; ATCC33186): 12.5 µg/mL (≈ 34.7 µM)
COc1cccc(NC(=O)/C=C/c2ccc3c(c2)C=CC(C)(C)O3)c1  viability (rat Primary cortical neuron; cell growth or viability, MTT; 1 µM, 12 h): 87%
CCCC(=O)CP(=O)(O)O  MIC (Enterococcus faecalis; microbial growth; ATCC33186): > 200 µg/mL
CC[C@@]1(O)C[C@H](O[C@H]2C[C@H](N(C)C)[C@H](O[C@H]3C[C@H](O)[C@H](O[C@H]4CCC(=O)[C@H](C)O4)[C@H](C)O3)[C@H](C)O2)c2c(cc3c(c2O)C(=O)c2c(O)cccc2C3=O)[C@H]1C(=O)OC  IC50 (Human coronavirus 229E; viral replication; Calu-3): 2.34 µM
CCCCCC/C=C\CCCCCCCCCC(=O)NP(=O)(O)O  MIC (Enterococcus faecalis; microbial growth; ATCC33186): 200 µg/mL (≈ 553 µM)
O=c1cc(OCCCOc2ccnc(SCc3ccc(F)cc3)n2)c2cc(F)ccc2o1  inhibition (Human coronavirus 229E; cytopathic effect; A549; 25 µM): 65.8%
COC1=C2C[C@@H](C)C[C@H](OC)[C@H](O)[C@@H](C)/C=C(\C)[C@H](OC(N)=O)[C@@H](OC)/C=C\C=C(/C)C(=O)NC(=CC1=O)C2=O  IC50 (Human coronavirus 229E; viral replication; Calu-3): 8.71 µM
CCCCCCCCCCCCCCCC(=O)NP(=O)(O)O  MIC (Enterococcus faecalis; microbial growth; ATCC33186): 200 µg/mL (≈ 596 µM)
